Results on three compounds are retold here after ChEMBL document CHEMBL1156019, “Synthesis and small-animal positron emission tomography evaluation of [11C]-elacridar as a radiotracer to assess the distribution of P-glycoprotein at the blood-brain barrier” (J Med Chem, 2009).

One may read the inhibition as the share of the control response that was lost under treatment. Low values mean a response near the control, high ones a response far below the control. By pKi is commonly meant −log10 of the Ki, conventionally taken in molar units.

Data set [1] has as its system Blood. As to the kind of experiment: Biodistribution in Bcrp1 knockout mouse blood assessed per gram of tissue at 42 +/- 6 MBq, iv after 20 mins by gamma counting. The following applies: in vivo.
Data set [2] relates to Brain. As to the kind of experiment: Biodistribution in naive rat brain assessed per gram of tissue at 118 +/- 40 MBq, iv after 18 mins by positron emission tomography. It is filed as ADME, organism-based. The following applies: in vivo, 0.3 h. Put shortly: (§1)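 Naïve rats under 1.5-2% isoflurane with femoral artery and vein catheters; [11C]-tracer 118±40 MBq i.v. bolus over ~30 s; dynamic microPET. Scan 1: unlabeled compound 5 mg/kg i.v. at 60 min, then 90 min more acquisition; scan 2 given 2 h after unlabeled dose. Whole-brain TACs as %ID/g; arterial blood sampled serially and gamma counted. n=3, mean ± SD.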

In data set [3] the test system is Brain. As to the kind of experiment: Biodistribution in wild type mouse brain assessed per gram of tissue, iv after 18 mins. The conditions noted are these: in vivo, 0.3 h.
Data set [4] deals with Brain. As to the kind of experiment: Biodistribution in Mdr1a/b knockout mouse brain assessed per gram of tissue, iv after 18 mins. The conditions noted are these: in vivo, 0.3 h.
Data set [5] deals with Blood. As to the kind of experiment: Biodistribution in naive rat blood assessed per gram of tissue at 118 +/- 40 MBq, iv after 20 mins by gamma counting. Format: ADME, organism-based. The following applies: in vivo. Put shortly:
as §1

The nature of data set [6]: Ratio of drug level in wild type mouse brain to naive rat brain. The conditions noted are these: in vivo. It is filed as ADME, tissue-based. An outline of the steps: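 Whole-brain %ID/g at 18 min after i.v. [11C]-1, from dynamic PET. Wild-type female FVB mice received 42±6 MBq via tail vein. Naive rats (baseline scan, before any unlabeled compound) received 118±40 MBq via femoral vein catheter. Both groups under isoflurane; n=3 each.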

The subject of data set [7] is Brain. As to the kind of experiment: Ratio of drug level in Mdr1a/b knockout mouse brain to wild type mouse brain. It is filed as ADME, tissue-based. The following applies: in vivo. Put shortly:
(§2)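 Wild-type FVB, Mdr1a/b(-/-) and Bcrp1(-/-) female mice (25-30 g), isoflurane-anesthetized and kept warm. [11C]-1 42±6 MBq i.v. bolus via tail vein, with a 60-min dynamic microPET scan started at injection. Whole-brain %ID/g read from time-activity curves at 18 min; knockout/wild-type ratios taken at 18 min; n=3; two-tailed unpaired t-test.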

Data set [8] has as its system Brain. As to the kind of experiment: Biodistribution in Bcrp1 knockout mouse brain assessed per gram of tissue, iv after 18 mins. The conditions noted are these: in vivo, 0.3 h.
For data set [9], the system named is Blood. As to the kind of experiment: Biodistribution in wild type mouse blood assessed per gram of tissue at 42 +/- 6 MBq, iv after 20 mins by gamma counting. The conditions noted are these: in vivo.
Data set [10] concerns Blood. As to the kind of experiment: Biodistribution in Mdr1a/b knockout mouse blood assessed per gram of tissue at 42 +/- 6 MBq, iv after 20 mins by gamma counting. The following applies: in vivo.
In data set [11] the test system is Brain. As to the kind of experiment: Biodistribution in naive rat brain assessed per gram of tissue at 118 +/- 40 MBq, iv after 0.6 mins by positron emission tomography. Format: ADME, organism-based. The conditions noted are these: in vivo, 0.01 h. An outline of the steps: as §1
The test system of data set [12] is Brain. As to the kind of experiment: Ratio of drug level in Bcrp1 knockout mouse brain to wild type mouse brain. Format: ADME, tissue-based. The following applies: in vivo. An outline of the steps:
as §2

Data set [13] relates to Brain. As to the kind of experiment: Biodistribution of rat brain at 20 MBq, iv after 30 mins post-injection in presence of cyclosporine A treated before compound infusion relative to basal level. It is filed as ADME, organism-based. The following applies: in vivo, 0.5 h.
The species entered for a further data set is Rattus norvegicus. The conditions noted are these: Sprague-Dawley, 10 M.
In data set [14] the test system is Brain. As to the kind of experiment: Biodistribution in naive rat brain assessed per gram of tissue at 118 +/- 40 MBq, iv after 130 mins by positron emission tomography. Format: ADME, organism-based. The following applies: in vivo. Put shortly: as §1
Data set [15] concerns Brain. As to the kind of experiment: Biodistribution in naive rat brain assessed per gram of tissue at 118 +/- 40 MBq, iv administered 2 hrs after unlabeled elacridar infusion measured after 18 mins by positron emission tomography. Format: ADME, organism-based. The following applies: in vivo, 0.3 h. Put shortly:
as §1

The nature of data set [16]: Inhibition of P-gp-mediated [3H]daunorubicin transport in Wistar rat hepatocytes by scintillation counting. It is filed as cell-based. The conditions noted are these: hepatocyte.
The subject of the next data set is Caco-2. As to the kind of experiment: Ratio of permeability from basolateral to apical side over apical to basolateral side in human Caco-2 cells.
Data set [17] concerns Brain. As to the kind of experiment: Ratio of drug level in naive rat brain at 118 +/- 40 MBq, iv administered 2 hrs after unlabeled elacridar infusion to drug level in naive rat brain at 118 +/- 40 MBq, iv administered before unlabeled elacridar infusion. Format: ADME, organism-based. The following applies: in vivo. Put shortly:
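Naive rats under isoflurane with femoral artery and vein catheters; n=3. Scan 1: [11C]-1 118±40 MBq i.v. bolus over about 30 s, then dynamic PET. At 60 min, unlabeled 1 (5 mg/kg) i.v. over about 20 s, then 90 min more imaging. Scan 2 run 2 h after unlabeled dose. Whole-brain %ID/g at 18 min compared as scan 2/scan 1; two-tailed paired t-test.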

pKi: −log10 of the molar value.

Turning to `COc1cc2c(cc1OC)CN(CCc1ccc(NC(=O)c3cccc4c(=O)c5cccc(O[11CH3])c5[nH]c34)cc1)CC2`, the Drug uptake in the data set on Blood [1] is 0.89 %ID; in the data set with Brain [2], 0.07 %ID; in the data set with Brain [3], 0.72 %ID; in the data set with Brain [4] it was 1.8 %ID; in the data set on Blood [5] it was 0.02 %ID; with Brain [8], 0.9 %ID. The Drug uptake with Blood [9] came out at 0.97 %ID; in the data set on Blood [10], 0.64 %ID; in the data set with Brain [11], 0.23 %ID. Also, the Ratio in [6] worked out at 10; in the data set with Brain [7], 2.5; with Brain [12] it was 1.3.

`[11CH3]OC(=O)c1cnc2n1CCc1ccccc1C2=C1CCN(CCc2ccc(OCc3ccc4ccccc4n3)cc2)CC1`: the “fold change (FC)” value in the data set on Brain [13] is on record as 6.

`COc1cc2c(cc1OC)CN(CCc1ccc(NC(=O)c3cccc4c(=O)c5cccc(OC)c5[nH]c34)cc1)CC2` yielded an inhibition in the data set listed under Rattus norvegicus of 63%. In addition, the results for the Drug uptake in the data set with Brain [14] and in the data set on Brain [15] were 0.28 %ID and 0.4 %ID, respectively. Also, in [16], the negative logarithm of the Ki (pKi) is 7.46. Besides, the Ratio with Caco-2 is listed as < 2; in the data set on Brain [17], 5.4.
